In ChEMBL document CHEMBL1123184, “Thromboxane synthetase inhibitors and antihypertensive agents. 2. N-[(1H-imidazol-1-yl)alkyl]-1H-isoindole-1,3(2H)-diones and N-[(1H-1,2,4-triazol-1-yl)alkyl]-1H-isoindole-1,3(2H)-diones as unique antihypertensive agents” (J Med Chem, 1986):
Calls of active or inactive are those of the source.

Assays:
[1] = tested on: Rattus norvegicus; assay: Compound was tested for the antihypertensive activity in rats, after peroral administration of 100 mg/kg for 2 days (no. of rats=4); I=Inactive; format: functional, organism-based; set-up: dose 100 mg/kg
Procedure, shortened: (§1)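 Male 16-week-old Okamoto SHR (mean arterial pressure 170 ± 1.5 mmHg). Compound suspended in 2% preboiled starch (50 mg/mL) and given by gavage at 100 mg/kg, with 0.9% NaCl load 25 mL/kg. Second identical dose without saline 24 h later. Mean arterial pressure read 28 h after first dose. Active: one rat ≤116 mmHg or mean of two ≤122 mmHg.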

[2] = biological target: T1, Thromboxane-A synthase (Rattus norvegicus) (UniProt P49430); assay: Inhibition of thromboxane formation in platelets at a concentration of 10e-4 M; format: functional
T1 sequence (whole entry): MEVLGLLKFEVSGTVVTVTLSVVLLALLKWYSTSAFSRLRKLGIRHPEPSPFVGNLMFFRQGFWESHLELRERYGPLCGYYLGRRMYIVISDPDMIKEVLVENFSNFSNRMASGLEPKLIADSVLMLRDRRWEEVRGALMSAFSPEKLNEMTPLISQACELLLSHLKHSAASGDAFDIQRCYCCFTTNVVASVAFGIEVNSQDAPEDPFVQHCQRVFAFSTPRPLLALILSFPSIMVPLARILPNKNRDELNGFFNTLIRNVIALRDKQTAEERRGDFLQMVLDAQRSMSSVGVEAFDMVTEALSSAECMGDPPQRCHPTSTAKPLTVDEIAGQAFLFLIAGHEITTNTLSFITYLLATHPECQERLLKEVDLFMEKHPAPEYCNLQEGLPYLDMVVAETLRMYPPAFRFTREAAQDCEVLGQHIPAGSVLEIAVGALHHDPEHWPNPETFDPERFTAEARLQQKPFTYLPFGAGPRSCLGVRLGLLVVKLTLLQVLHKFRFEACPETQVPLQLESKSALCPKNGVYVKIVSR
Procedure, shortened: (§2)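 SHR washed platelets (4.5–6.0 × 10^4/μL, Krebs phosphate pH 7.4) incubated 10 min at 37 °C with compound at 10^-4 M. Reaction stopped with citric acid on ice. TXB2 quantified by RIA, boiled-control blank subtracted, and percent inhibition of TXB2 formation calculated. Number of determinations given per value.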

[3] = tested on: Rattus norvegicus; assay: Compound was tested for the antihypertensive activity in rats, after peroral administration of 100 mg/kg for 2 days (no. of rats=3); A=Active; format: functional, organism-based; set-up: dose 100 mg/kg; procedure, shortened: as §1
[4] = biological target: T1, Thromboxane-A synthase (Rattus norvegicus); assay: Inhibition of thromboxane formation (thromboxane synthetase) in platelets at 10e-4 M; format: functional; procedure, shortened: as §2
[5] = tested on: Rattus norvegicus; assay: Compound was tested for the antihypertensive activity in rats, after peroral administration of 100 mg/kg; I=Inactive; format: functional, organism-based; set-up: dose 100 mg/kg; procedure, shortened: as §1
[6] = biological target: T2, Thromboxane-A synthase (Rattus norvegicus, UniProt P49430); assay: (§3) Compound was tested for the inhibition of thromboxane synthetase
T2 sequence (P49430 whole entry): T1 sequence (whole entry)
Procedure, shortened: (§4)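 Washed platelets from urethan-anesthetized SHR aged 19–24 weeks, in oxygenated Krebs phosphate buffer pH 7.4 at (4.5–6.0) × 10^4 platelets/μL. Incubated 10 min at 37 °C with compound, stopped with citric acid on ice. TXB2 measured by RIA; boiled-sample blank subtracted. IC50 read from percent inhibition vs log concentration plot; duplicate measurements.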

[7] = tested on: Rattus norvegicus; assay: Compound was tested for the antihypertensive activity in rats, after peroral administration of 100 mg/kg for 2 days (no. of rats=2); A=Active; format: functional, organism-based; set-up: dose 100 mg/kg; procedure, shortened: as §1
[8] = tested on: Rattus norvegicus; assay: Compound was tested for the antihypertensive activity in rats, after peroral administration of 100 mg/kg for 2 days (no. of rats=2); I=Inactive; format: functional, organism-based; set-up: dose 100 mg/kg; procedure, shortened: as §1
[9] = tested on: Rattus norvegicus; assay: Compound was tested for the antihypertensive activity in rats, after peroral administration of 100 mg/kg for 2 days (no. of rats=3); I=Inactive; format: functional, organism-based; set-up: dose 100 mg/kg; procedure, shortened: as §1
[10] = biological target: T2, Thromboxane-A synthase; assay: as §3; format: functional; procedure, shortened: as §4
[11] = tested on: Rattus norvegicus; assay: Compound was tested for the antihypertensive activity in rats, after peroral administration of 100 mg/kg; A=Active; format: functional, organism-based; set-up: dose 100 mg/kg; procedure, shortened: as §1
[12] = tested on: Rattus norvegicus; assay: Compound was tested for the antihypertensive activity in rats, after peroral administration of 100 mg/kg for 2 days (no. of rats=2); a=Active; format: functional, organism-based; set-up: dose 100 mg/kg; procedure, shortened: as §1

## Cc1nccn1CCCCN1C(=O)c2ccccc2C1=O
[1]
  Activity: inactive
[2]
  inhibition: 22%

## CC(CCn1ccnc1)N1C(=O)c2ccccc2C1=O (stereo unspecified)
[2]
  inhibition: 94%
[3]
  Activity: Active

## O=C1c2ccc(Cl)c(Cl)c2C(=O)N1CCCCn1ccnc1
[4]
  inhibition: 100%
[5]
  Activity: inactive

## O=C1c2ccccc2C(=O)N1CCCCCn1ccnc1
[6]
  IC50: 6 µM
[2]
  inhibition: 92%
[7]
  Activity: Active

## Cc1cccc2c1C(=O)N(CCCCn1ccnc1)C2=O
[6]
  IC50: 2 µM
[2]
  inhibition: 100%
[7]
  Activity: Active

## O=C1c2ccccc2C(=O)N1CCCn1cncn1
[2]
  inhibition: 64%
[7]
  Activity: Active

## Cc1nccn1CCCN1C(=O)c2ccccc2C1=O
[8]
  Activity: inactive
[2]
  inhibition: 36%

## Cc1cccc2c1C(=O)N(CCCn1ccnc1)C2=O
[9]
  Activity: inactive
[6]
  IC50: 4 µM
[2]
  inhibition: 100%

## O=C1c2ccccc2C(=O)N1CCn1ccnc1
[2]
  inhibition: 20%
[7]
  Activity: Active

## O=C1c2ccccc2C(=O)N1CCCCn1ccnc1
[6]
  IC50: 2 µM
[2]
  inhibition: 99%
[7]
  Activity: Active

## O=C1c2ccccc2C(=O)N1CCCCCn1cncn1
[2]
  inhibition: 79%
[7]
  Activity: Active

## O=C1c2cccc(Br)c2C(=O)N1CCCn1cncn1
[4]
  inhibition: 76%
[5]
  Activity: inactive

## Cc1cn(CCCN2C(=O)c3ccccc3C2=O)cn1
[8]
  Activity: inactive
[2]
  inhibition: 68%

## O=C1c2ccccc2C(=O)N1CCCCCCn1ccnc1
[10]
  IC50: 1500 nM
[4]
  inhibition: 100%
[11]
  Activity: Active

## CC(CCn1cncn1)N1C(=O)c2ccccc2C1=O (stereo unspecified)
[1]
  Activity: inactive
[2]
  inhibition: 47%

## O=C1c2ccccc2C(=O)N1CCCCCCCCCCn1ccnc1
[10]
  IC50: 100 nM
[4]
  inhibition: 92%
[5]
  Activity: inactive

## O=C1c2ccccc2C(=O)N1C/C=C/Cn1ccnc1
[2]
  inhibition: 85%
[7]
  Activity: Active

## O=C1c2cccc(Cl)c2C(=O)N1CCCn1ccnc1
[4]
  inhibition: 92%
[11]
  Activity: Active

## O=C1c2ccc(Cl)c(Cl)c2C(=O)N1CCCn1ccnc1
[10]
  IC50: 400 nM
[4]
  inhibition: 100%
[5]
  Activity: inactive

## O=C1c2cccc(Cl)c2C(=O)N1CCCCn1ccnc1
[4]
  inhibition: 100%
[11]
  Activity: Active

## O=C1c2ccccc2C(=O)N1CCCCn1ccnc1-c1ccccc1
[9]
  Activity: inactive
[2]
  inhibition: 57%

## O=C1c2ccccc2C(=O)N1CCCn1ccnc1
[6]
  IC50: 5 µM
[2]
  inhibition: 94%
[7]
  Activity: Active

## O=C1c2ccccc2C(=O)N1CCCCCCCCn1ccnc1
[10]
  IC50: 200 nM
[4]
  inhibition: 100%
[5]
  Activity: inactive

## O=C1c2cccc(Br)c2C(=O)N1CCCCCn1ccnc1
[10]
  IC50: 600 nM
[4]
  inhibition: 87%
[5]
  Activity: inactive

## CCc1nccn1CCCCN1C(=O)c2ccccc2C1=O
[8]
  Activity: inactive
[2]
  inhibition: 65%

## CC(CCn1ccnc1)N1C(=O)c2cccc(Br)c2C1=O (stereo unspecified)
[4]
  inhibition: 89%
[5]
  Activity: inactive

## Cc1cn(CCCCN2C(=O)c3ccccc3C2=O)cn1
[9]
  Activity: inactive
[2]
  inhibition: 86%

## O=C1c2ccc(Cl)c(Cl)c2C(=O)N1CCCn1cncn1
[4]
  inhibition: 73%
[5]
  Activity: inactive

## O=C1c2cccc(Br)c2C(=O)N1CCCCn1ccnc1
[10]
  IC50: 1000 nM
[4]
  inhibition: 100%
[11]
  Activity: Active

## O=C1c2ccccc2C(=O)N1CCCCn1cncn1
[2]
  inhibition: 70%

## CCc1nccn1CCCN1C(=O)c2ccccc2C1=O
[8]
  Activity: inactive
[2]
  inhibition: 0%

## O=C1c2ccccc2C(=O)N1CCn1cncn1
[12]
  Activity: Active
[2]
  inhibition: 0%

## O=C1c2ccccc2C(=O)N1CC#CCn1ccnc1
[4]
  inhibition: 100%
[11]
  Activity: Active
